Measurements pooled from the literature.
Protocols differ between the studies behind these lines.
Target: Protein kinase C epsilon type (PRKCE, Homo sapiens, UniProt Q02156)
Sequence (Q02156 1-737, as in one of the studies): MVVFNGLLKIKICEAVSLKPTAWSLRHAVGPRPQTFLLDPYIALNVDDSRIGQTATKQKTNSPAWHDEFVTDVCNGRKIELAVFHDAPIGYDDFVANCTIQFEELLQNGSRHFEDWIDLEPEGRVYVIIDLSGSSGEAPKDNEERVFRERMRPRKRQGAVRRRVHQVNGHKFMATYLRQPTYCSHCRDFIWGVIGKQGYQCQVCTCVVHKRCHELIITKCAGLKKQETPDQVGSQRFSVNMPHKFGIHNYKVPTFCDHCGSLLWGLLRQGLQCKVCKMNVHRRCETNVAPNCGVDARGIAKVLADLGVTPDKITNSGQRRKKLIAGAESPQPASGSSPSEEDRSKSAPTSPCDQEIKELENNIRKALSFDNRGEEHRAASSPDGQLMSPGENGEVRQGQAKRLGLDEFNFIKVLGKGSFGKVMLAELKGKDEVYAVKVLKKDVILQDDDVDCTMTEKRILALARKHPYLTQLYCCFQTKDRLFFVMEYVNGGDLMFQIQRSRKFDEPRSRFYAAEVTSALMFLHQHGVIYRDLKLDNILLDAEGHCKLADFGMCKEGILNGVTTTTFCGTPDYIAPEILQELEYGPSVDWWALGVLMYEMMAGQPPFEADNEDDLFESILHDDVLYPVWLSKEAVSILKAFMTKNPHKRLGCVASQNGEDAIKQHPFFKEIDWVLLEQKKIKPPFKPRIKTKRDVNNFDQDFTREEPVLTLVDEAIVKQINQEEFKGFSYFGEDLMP

SMILES	assay	setting	remaining binding [%]
O=C(Nc1ccc(Oc2ccc(F)cc2)cc1)N1CCc2ncccc2[C@H]1c1ccc(F)cc1	cell-free assay, competition with immobilised ligand	1 µM	100
CN(C)c1ncc(F)c(-c2cnn3ncccc23)n1	binding	1 µM	95
Cc1c[nH]c2nccc(Oc3c(F)cc(Nc4cc(Cl)nc(N)n4)cc3F)c12	cell-free assay, competition with immobilised ligand	0.1 µM	96
Cc1cnc(Nc2ccc(C(=O)N3CCC(N4CCCC4)CC3)cc2)nc1-c1cc2ccccc2s1	binding, competition with immobilised ligand	1 µM	26
Cn1nc(C(=O)NCc2ccc(C(=O)O)cc2)cc1-c1ccc2[nH]ccc2c1	cell-free assay, competition with immobilised ligand	0.1 µM	64
FC(F)(F)Oc1cccc(-c2cnc3ccc(-c4ccncc4)nn23)c1	cell-free assay, competition with immobilised ligand	5 µM	62
CN(C)c1nccc(-c2cnn3ncccc23)n1	binding	1 µM	100
COc1cc(-c2cn(C3CCc4ccccc4N(CC(F)(F)F)C3=O)nn2)ccc1-n1ccc(C)n1 (centres unmarked)	cell-free assay, competition with immobilised ligand	1 µM	100
COc1ncc2cc3ccccc3nc2c1C#N	cell-free assay, competition with immobilised ligand	5 µM	89
O=C(c1ccc(Nc2ncc(Cl)c(-c3cc4ccccc4s3)n2)cc1)N1CCC(N2CCCC2)CC1	binding, competition with immobilised ligand	1 µM	50
COc1cnc(Nc2cccc(S(N)(=O)=O)c2)nc1N1CCN(c2ccccc2)CC1	binding, competition with immobilised ligand	1 µM	100
COc1ccnn2ncc(-c3ccnc(N(C)C)n3)c12	binding	1 µM	100
CS(=O)(=O)N1CCCC(NC(=O)[C@H](CCC2CCCCC2)NC(=O)c2ccc(CNc3ncnc4c3nnn4-c3ccccc3)cc2)C1 (some centres unmarked)	cell-free assay, competition with immobilised ligand	0.1 µM	63
CN(c1nccc(-c2cnn3ncccc23)n1)C1CC1	binding	1 µM	83
CCN1CCN(Cc2ccc(C(=O)Nc3ccc(C)c(Oc4ccc5c(c4)CC(=O)N5)c3)cc2C(F)(F)F)CC1	binding, competition with immobilised ligand	1 µM	100
CN(C)c1nccc(-c2cnc3ncccn23)n1	binding	1 µM	100
O=C(Nc1c[nH]nc1C(=O)NC1CCNCC1)c1cc(F)cc(F)c1	binding, competition with immobilised ligand	1 µM	70
